Screening results as filed in PubChem BioAssay.
TRPC4 potent = positive allosteric modulators of TRPC4, primary screen, cell-based, mouse TRPC4beta, HEK293 mu-opioid, Fluo-4 calcium; DAMGO EC20, Fluo-4 Ca2+ flux; hits give high values; 310,000 compounds, 0.42% hits; Short transient receptor potential channel 4 (Mus musculus), Q9QUQ5; B-score at 10 µM; AID 2227, 2009;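 active = B-score of calcium response area above 5 SD of library B-scores, with initial fluorescence ratio within 5 SD of library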;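 note: B-score of integrated fluorescence ratio over time as area under calcium response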
TRPC6 inh = mouse TRPC6 channel inhibitors, primary screen, cell-based, HEK293, membrane potential dye | B-score at 10 µM | ACh-evoked depolarization; hits give low values | Short transient receptor potential channel 6 (Mus musculus), Q61143 | 310,000 compounds, 1.1% hits;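 active = B-score under library mean minus 3 SD, initial fluorescence not abnormally high, positive integrated signal ratio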;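 note: B-score derived from integrated fluorescence ratio over the kinetic read; more negative B-score means stronger inhibition of depolarization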
Target sequence (Q61143 whole entry, looked up): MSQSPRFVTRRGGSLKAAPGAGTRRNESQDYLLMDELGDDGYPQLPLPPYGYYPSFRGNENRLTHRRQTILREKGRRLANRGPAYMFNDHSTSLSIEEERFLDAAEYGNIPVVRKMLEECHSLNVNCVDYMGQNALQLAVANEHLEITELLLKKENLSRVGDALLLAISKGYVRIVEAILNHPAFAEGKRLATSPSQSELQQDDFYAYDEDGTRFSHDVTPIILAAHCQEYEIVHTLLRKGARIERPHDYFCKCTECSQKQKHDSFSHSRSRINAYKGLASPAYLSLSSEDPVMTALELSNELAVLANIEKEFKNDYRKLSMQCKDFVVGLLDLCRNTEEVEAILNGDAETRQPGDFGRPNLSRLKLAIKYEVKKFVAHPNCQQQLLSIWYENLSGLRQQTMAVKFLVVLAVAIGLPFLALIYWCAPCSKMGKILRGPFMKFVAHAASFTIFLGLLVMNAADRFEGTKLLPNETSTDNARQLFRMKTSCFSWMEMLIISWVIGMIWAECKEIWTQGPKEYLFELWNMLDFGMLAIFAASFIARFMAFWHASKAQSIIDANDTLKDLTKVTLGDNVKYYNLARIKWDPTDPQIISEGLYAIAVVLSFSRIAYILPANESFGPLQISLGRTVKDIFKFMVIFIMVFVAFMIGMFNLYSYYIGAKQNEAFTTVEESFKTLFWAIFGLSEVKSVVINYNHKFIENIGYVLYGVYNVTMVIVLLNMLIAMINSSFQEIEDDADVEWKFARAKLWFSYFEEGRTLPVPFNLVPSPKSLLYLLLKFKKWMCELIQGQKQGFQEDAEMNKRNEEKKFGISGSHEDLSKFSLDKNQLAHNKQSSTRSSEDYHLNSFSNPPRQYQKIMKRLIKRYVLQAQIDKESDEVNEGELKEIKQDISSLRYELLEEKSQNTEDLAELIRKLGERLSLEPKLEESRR
TRPC6 activator = mouse TRPC6 channel activators, primary screen, cell-based, HEK293, membrane potential dye | 310,000 compounds, 0.13% hits | HEK293-TRPC6 membrane potential dye fluorescence; hits give high values | AID 2550, 2010 | B-score at 10 µM;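 active = B-score of the integrated fluorescence ratio above library mean plus 3 SD, and starting fluorescence ratio within library mean plus 5 SD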;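 note: higher score means more depolarization so channel activation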
TRPC4 inh = inhibitors of mouse TRPC4 channel, primary screen, Fluo4 calcium, HEK293 TRPC4beta/mu-opioid cells; 300,000 compounds, 0.39% hits; B-score at 10 µM; Short transient receptor potential channel 4 (Mus musculus), Q9QUQ5; DAMGO-evoked Fluo4 calcium flux; hits give low values;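 active = B-score over 3 SD under the library average, no early fluorescence shift, positive overall ratio signal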
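Test system – stable TRPC4beta/mu-opioid receptor HEK293 cells · Probe or stimulus – DAMGO, a submaximal dose followed by a maximal one · Dosing – one concentration per compound · Signal – Fluo4 calcium fluorescence by kinetic imaging, 5 s 1 Hz baseline · Evaluation – per-well B score of integrated baseline-normalized Fluo4 ratio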
TRPC4 agonist = activators of mouse TRPC4 channel, primary screen, Fluo4 calcium, HEK293 TRPC4beta/mu-opioid cells; Short transient receptor potential channel 4 (Mus musculus), Q9QUQ5; Fluo4 calcium fluorescence; hits give high values; B-score at 10 µM; 310,000 compounds, 0.49% hits;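 active = B-score above 5 SD of library B-scores, and initial fluorescence ratio not above library mean plus 5 SD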;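 note: positive B-score marks a calcium rise read as TRPC4 activation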
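System – HEK293 cells stably co-expressing mouse TRPC4beta and mu-opioid receptor · Signal – Fluo4 calcium-sensitive dye fluorescence, kinetic, 1 Hz baseline · Benchmarks – buffer (low) and maximal DAMGO (high) · Read-out – B score of integrated fluorescence ratio per well · Incubation – dye loading 45 min room temperature, 110 s kinetic read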
TRPC4 spec 2 = second selectivity test of TRPC6 inhibitors: effect on mouse TRPC4; shares compounds with TRPC6 inh; HEK293 TRPC4/MOR, membrane potential dye fluorescence; channel activated by saturating DAMGO dose; inhibition, % at 10 µM; 920 compounds, 42% hits; AID 2776;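 active = compounds whose fluorescence signal differed from control wells by over 3 SD, either direction, in both duplicate plates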
TRPC4 spec = mouse TRPC4 modulation by TRPC6 hits, confirmation, selectivity assay for TRPC6 inhibitor project, cell-based, HEK293 TRPC4/mu-opioid, membrane potential dye | 920 compounds, 61% hits | AID 2777, 2010 | shares compounds with TRPC6 inh | membrane potential fluorescence | activity change, negative = inhibition, % at 10 µM;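 active = rise or fall in signal beyond 3 SD of buffer-only wells in both replicate plates, either sign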;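 note: integrated kinetic ratio of fluorescence range over baseline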
HEK293 MPD ctr 2-1 = nonspecific membrane potential effects, parental HEK293, confirmation, counter-screen for TRPC6 inhibitor project, cell-based, second counter screen; shares compounds with TRPC6 inh; parental HEK293 membrane potential dye fluorescence; maximal acetylcholine challenge after compound addition; signal change vs control, % at 10 µM; 920 compounds, 31% hits;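 active = membrane potential signal moving either way by over 3 SD of the maximum-effect control, in both duplicate plates, meaning non-specific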
HEK293 MPD ctr-1 = membrane potential modulation in parental HEK293, confirmation, counter-screen for TRPC6 inhibitor project, cell-based; shares compounds with TRPC6 inh; parental HEK293 membrane potential dye fluorescence; membrane potential signal change, % at 10 µM; 920 compounds, 60% hits;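 active = membrane potential signal shifting up or down by more than 3 SD of buffer-only wells, on both duplicate plates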
HEK293 MPD ctr-2 = parental HEK293 membrane potential modulation, confirmation, counter-screen for TRPC6 modulator project, cell-based; shares compounds with TRPC6 inh; membrane potential signal change, % at 10 µM; membrane potential dye fluorescence; 2,400 compounds, 51% hits;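 active = membrane potential signal moves up or down beyond 5 SD from buffer-only wells, on both duplicate plates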
HEK293 MPD ctr 2-2 = second check of TRPC6 modulator effects in parental HEK293 cells; AID 488926; membrane potential dye fluorescence; after compound, maximal acetylcholine stimulation; 2,400 compounds, 14% hits; shares compounds with TRPC6 inh; inhibition, % at 10 µM;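 active = membrane potential signal drops by more than 5 SD from the mean control signal, in both duplicate plates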;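 note: plate controls were acetylcholine ECmax control wells for no effect and buffer only wells for full effect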
TRPC4/MOR mod = TRPC4 modulation by TRPC6 hit compounds, confirmation, selectivity assay for TRPC6 modulator project, cell-based, HEK293 TRPC4/mu-opioid, membrane potential dye, mouse | percent change from control (negative = decrease, positive = increase), % at 10 µM | membrane potential fluorescence | shares compounds with TRPC6 inh | 2,400 compounds, 69% hits;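 active = membrane potential signal moved up or down beyond 5 SD of buffer control wells, in both duplicate plates, actives on both sides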;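 note: plate controls were assay buffer wells for no effect and DAMGO maximal-effect wells for full effect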
TRPC4/MOR inh 2 = mouse TRPC4 off-target activity of TRPC6 modulators, second screen; shares compounds with TRPC6 inh; HEK293 TRPC4/mu-opioid, membrane potential dye fluorescence; stimulated with maximal-effect DAMGO; 2,400 compounds, 55% hits; inhibition, % at 10 µM;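 active = drop in membrane potential signal beyond 5 SD of the control wells in both duplicate plates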;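 note: TRPC4 counter screen for TRPC6 hits run under conditions tuned for TRPC6 not TRPC4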
TRPC6 inh conf = mouse TRPC6 channel inhibitors, confirmation, HEK293 cells, membrane potential dye, duplicate; inhibition, % at 10 µM; 3,300 compounds, 43% hits; AID 488960, 2010; shares compounds with TRPC6 inh; ACh-evoked depolarization;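 active = fluorescence ratio falls more than 5 SD below the full-stimulation control mean, in both duplicate runs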;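 note: integrated fluorescence ratio of peak minus minimum over baseline after agonist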
TRPC6 act conf = mouse TRPC6 channel activators, confirmation, HEK293 cells, membrane potential dye, duplicate; HEK293-TRPC6 membrane potential dye fluorescence, FDSS; shares compounds with TRPC6 inh; 2,800 compounds, 11% hits; AID 488961, 2010; activation, % at 10 µM;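 active = ratio signal rise beyond 5 SD above unstimulated control wells' mean, seen in both duplicate runs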;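 note: plate controls were buffer EC0 wells for no effect and acetylcholine ECmax response for full effect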
* hit, by the source's call; i = inactive; / = no result given; ! = a repeat was not active. Hits are enriched below; roughly 2.3% of the tested compounds scored in any of these assays.

SMILES	TRPC4 potent	TRPC6 inh	TRPC6 activator	TRPC4 inh	TRPC4 agonist	HEK293 MPD ctr-2	HEK293 MPD ctr 2-2	TRPC4/MOR mod	TRPC4/MOR inh 2	TRPC6 inh conf	TRPC6 act conf	others
CN(C)S(=O)(=O)c1cccc(C(=O)Nc2ccc(S(=O)(=O)N3CCCC3)cc2)c1	i	-5.24*	i	/	i	i	i	i	i	i	i
Fc1ccc(Nc2nnc(C(F)(F)F)s2)cc1Cl	i	-8.78*	i	i	i	/	/	/	/	61.0%*	i	TRPC4 spec 2=i;TRPC4 spec=i;HEK293 MPD ctr 2-1=i;HEK293 MPD ctr-1=i
NC(=O)c1c(NC(=O)c2ccc(S(=O)(=O)N3CCOCC3)cc2)sc2c1CCCCC2	i	i	i	i	i	/	/	/	/	/	/
CN1CCN(c2nc3c(c(=O)n(C)c(=O)n3C)n2CCSc2nnnn2-c2ccccc2)CC1	i	-7.29*	i	i	i	-114.0%*	99.5%*	-41.0%*	56.0%*	50.0%*	i
CCCc1nc(N2CCOCC2)c(C#N)c2c1CCCC2	i	i	i	i	i	/	/	/	/	/	/
CC(C)(C)NCc1cc(Br)ccc1OCc1cccs1	i	-11.1*	i	i	i	/	/	/	/	99.3%*	/	TRPC4 spec 2=39.0%*;TRPC4 spec=64.3%*;HEK293 MPD ctr 2-1=i;HEK293 MPD ctr-1=35.6%*
COc1ccc(C2c3ccc4ccccc4c3Oc3ncn(CCN(C)C)c(=N)c32)cc1 (stereo not given)	i	-5.38*	i	i	i	115.0%*	i	10.5%*	69.0%*	i	/
CCCCN(C(=O)/C=C/c1ccc(OC)cc1)C1CCS(=O)(=O)C1 (stereo not given)	i	i	i	i	i	/	/	/	/	/	/
O=C(NC(Cc1ccccc1)C(=O)O)NC12CC3CC(CC(C3)C1)C2 (stereo not given)	i	i	i	i	i	/	/	/	/	/	/
